# Screens as filed in PubChem.
# CHO parental Ca: counter-screen for OX1R antagonists: effect in parental CHO cells; inhibition, % at 5.6 µM; parental CHO-K1, ATP-induced calcium, Fluo-8 fluorescence; 330,000 compounds, 0.63% hits; AID 463079;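 active = inhibition above that plate's mean sample inhibition plus 3 SD, cut at about 26% in these data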;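 also: 0% = ATP-challenged DMSO wells and 100% = DMSO wells without ATP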
#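 Test system: untransfected parental CHO cell line; also added: ATP stimulus; dosing: 5.6 µM, single dose; signal: calcium-sensitive Fluo-8 fluorescence; measure: percent inhibition of ATP-evoked calcium rise, normalized to controls; benchmarks: low control ATP plus DMSO, high control DMSO only; replication: one well per compound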
# CHO-K1 Ca antag: M1 antagonist counterscreen hit in parental CHO-K1 cells; ATP-induced calcium, Fluo-8 fluorescence; inhibition, % at 3 µM; 360,000 compounds, 0.6% hits; AID 602250;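 active = inhibition above a per-plate cutoff, the plate's mean sample inhibition plus 3 SD, cut at about 24% in these data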;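 also: 0% = DMSO plus EC80 ATP and 100% = DMSO alone without ATP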
# OX1R antag-1: human HCRTR1 antagonism. O43613. CHO/OX1R cells, Fluo-8 calcium fluorescence, orexin A. inhibition, % at 5 µM. 330,000 compounds, 0.43% hits. AID 434989;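 active = inhibition above its plate's threshold, mean inhibition of all tested compounds on the plate plus 3 SD, cut at about 37% in these data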;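 also: 0% = orexin A challenge wells and 100% = SB-334867-A antagonist wells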
# Target sequence (O43613 whole entry, looked up): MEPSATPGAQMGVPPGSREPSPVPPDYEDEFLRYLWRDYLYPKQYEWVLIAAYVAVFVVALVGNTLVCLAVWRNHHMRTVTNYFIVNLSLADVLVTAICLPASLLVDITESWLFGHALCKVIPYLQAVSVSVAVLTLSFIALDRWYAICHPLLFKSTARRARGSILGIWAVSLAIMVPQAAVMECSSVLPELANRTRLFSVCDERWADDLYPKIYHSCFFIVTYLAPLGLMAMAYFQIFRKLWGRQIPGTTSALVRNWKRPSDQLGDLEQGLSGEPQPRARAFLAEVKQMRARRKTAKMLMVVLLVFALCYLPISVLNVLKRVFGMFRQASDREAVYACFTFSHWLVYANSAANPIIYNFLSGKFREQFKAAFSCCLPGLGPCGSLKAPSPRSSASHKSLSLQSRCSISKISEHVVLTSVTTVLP
# M1 PAM parental: M1 PAM counterscreen hit in parental CHO-K1 cells; 360,000 compounds, 0.02% hits; AID 602247; activation, % at 3 µM; ATP EC20, Fluo-8 calcium fluorescence; 0% at ATP EC20, 100% at ATP max;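 active = activation above the run cutoff, the mean activation of all test compounds plus 3 SD, cut at about 40% in these data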;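 also: peak over basal fluorescence ratio in a 140 s read after ATP addition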
# OX1R antag-2: OX1R (human) antagonism. inhibition, % at 6.6 µM. AID 485270. 330,000 compounds, 1.8% hits. OX1R-expressing cells, FRET antagonist read-out. O43613; in the data active = inhibition mostly above about 38%, no sharp cut-off; inactive = mostly below about 40%;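 also: 0% = agonist challenge alone and 100% = reference antagonist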
# CHO-K1 Ca ag: counter-screen for M1 agonists: effect in parental CHO-K1 cells; Fluo-8 calcium fluorescence; scaled to maximal ATP response, vehicle zero; 360,000 compounds, 0.48% hits; activation, % at 3 µM; AID 602248; in the data active = activation above about 15%;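 also: untransfected CHO-K1 host cells lacking M1 receptor as counterscreen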
# OX1R Ca confirm: OX1R (human) antagonism, confirmed. shares compounds with OX1R antag-1. CHO/OX1R cells, orexin A calcium Fluo-8 fluorescence. inhibition, % at 5 µM. 1,100 compounds, 38% hits; in the data active = inhibition above about 29%;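 also: 0% = agonist challenge alone and 100% = reference antagonist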
# CHO Ca counter: signal in parental CHO cells, OX1R antagonist counter-screen; shares compounds with OX1R antag-1; AID 492965; 1,100 compounds, 9.3% hits; parental CHO-K1, ATP-induced calcium, Fluo-8 fluorescence; inhibition, % at 5.6 µM;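 active = inhibition above a per-plate limit, the mean inhibition of that plate's test compounds plus 3 SD, cut at about 25% in these data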;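 also: 0% = ATP challenge with DMSO and 100% = DMSO without ATP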
# OX1R HTRF confirm: confirmation of human orexin 1 receptor antagonists, HTRF format | shares compounds with OX1R antag-2 | OX1R-expressing cells, HTRF antagonist assay | inhibition, % at 6.6 µM | 1,800 compounds, 49% hits; in the data active = inhibition above about 55%;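 also: CHO cells expressing OX1R stimulated with orexin A at about EC80; 0% = agonist challenge alone and 100% = reference antagonist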
# CHO-K1 HTRF cnt: counter-screen for OX1R antagonists: effect in parental CHO-K1 cells; shares compounds with OX1R antag-2; HTRF counterscreen; inhibition, % at 6.6 µM; 1,800 compounds, 48% hits; in the data active = inhibition above about 17%;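 also: 0% = agonist challenge with vehicle and 100% = vehicle alone without agonist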
# An asterisk follows results filed as active; x = not tested or not shown. The list is not random: actives were taken first. Their share in the collection is about 2.9%.
SMILES,CHO parental Ca,CHO-K1 Ca antag,OX1R antag-1,M1 PAM parental,OX1R antag-2,CHO-K1 Ca ag,OX1R Ca confirm,CHO Ca counter,OX1R HTRF confirm,CHO-K1 HTRF cnt
COc1cc(Br)c(/C=C/c2ccc3cccc(O)c3n2)cc1OC,-0.8,2.7,-9.9,8.3,9.4,4.8,x,x,x,x
CCCn1nnnc1NCc1ccccc1Cl,-4.5,-11.7,-5.2,6.2,5.2,0.2,x,x,x,x
COc1cc(CN2CCCCCC2)cc(OC)c1,-6.7,-11.9,1.3,5.3,5.3,1.0,x,x,x,x
N#Cc1ccccc1NC(=O)C(=O)NCC1CCCN1S(=O)(=O)c1cccs1 (stereo not drawn),-6.8,-3.4,17.3,5.3,28.7,1.8,21.4,-9.4,x,x
CCCOC(=O)c1ccc(Oc2c(-c3ccc(OC)cc3O)n[nH]c2C)cc1,-25.2,-5.4,-20.0,-6.6,4.5,-0.3,x,x,x,x
CC(=O)Nc1cccc(-c2nc3ccccc3s2)c1,-24.1,14.1,26.1,3.1,76.0*,20.7*,6.4,-6.8,54.0,0.8
CCC(=O)Nc1cc(NC(=O)CSc2ncc(-c3ccc(F)cc3)n2Cc2ccco2)ccc1C,-19.2,18.0,49.8*,-5.2,83.9*,0.8,36.3*,-19.9,63.1*,-4.7
COC(=O)[C@H](CC(C)C)NC(=O)NC1CCCc2ccccc21 (stereo partly drawn),24.9,5.6,44.1,-2.0,25.8,0.7,22.7,22.7,x,x
Fc1ccc2nc3[nH]c4ccccc4c3nc2c1,7.2,-1.8,36.4,13.8,97.8*,0.2,9.8,-3.2,64.3*,1.6
Cc1ccc(CCNC(=O)CNC(=O)c2cccs2)cc1,-2.3,-6.1,-7.4,-8.4,16.4,0.1,x,x,x,x
Nc1c(C(O)(C(F)(F)F)C(F)(F)F)cc(C(O)(C(F)(F)F)C(F)(F)F)c2ccccc12,6.6,10.5,27.9,-0.1,25.3,2.9,-6.4,-0.8,x,x
COc1ccc(C(=O)Nc2ccc(Cl)c(S(=O)(=O)Nc3ccccc3OC)c2)cc1,-3.3,6.2,32.4,5.1,30.5,10.0,14.8,3.2,x,x
O=C(O)CCn1c(SCCOc2ccccc2)nc2ccccc21,-7.7,17.9,58.4*,-24.0,87.0*,0.0,31.9*,0.1,74.5*,8.7
CCc1cccc(OCCOC(=O)CNS(=O)(=O)c2ccc(NC(C)=O)cc2)c1,x,-0.9,x,-20.7,x,1.8,x,x,x,x
O=C(CN(C(=O)c1csnn1)c1cccc(C(F)(F)F)c1)NCCc1ccccc1,-23.5,-12.6,-24.9,-9.1,4.2,1.8,x,x,x,x
COc1ccccc1CNC(=O)CCNS(=O)(=O)/C=C/c1ccc(C)cc1,-13.9,-7.4,-30.2,7.1,0.3,1.9,x,x,x,x
CNC(=O)C[C@@H]1C(=O)N(c2ccc(Br)cc2)CC1(C)C,x,-4.8,x,18.7,x,0.0,x,x,x,x
COc1ccccc1C(=O)Nc1nc(-c2ccc(S(=O)(=O)N3CCOCC3)cc2)cs1,24.3,21.4,32.6,-32.0,88.9*,9.0,56.4*,29.0*,57.9*,15.4
CSc1cccc(NC(=O)C2CCCN2S(=O)(=O)c2ccc(Br)s2)c1 (stereo not drawn),-7.4,-10.1,98.3*,20.0,88.8*,2.3,93.0*,-15.5,90.7*,-0.8
CCCNc1ncnc2c1cnn2C1CCCCO1 (stereo not drawn),x,-15.5,x,12.9,x,0.6,x,x,x,x
Cc1cccc(OCCSc2nc3ccccc3n2CCC(=O)O)c1,-3.2,-4.1,31.6,2.2,97.3*,0.5,35.0*,2.7,83.0*,5.0
COc1cc(OC)c(-c2nc3ccccc3s2)cc1OC,-9.6,-8.6,53.8*,0.6,94.5*,-0.3,35.9*,-5.9,92.5*,9.9
COc1ccc2cc(C(=O)/C=C/c3cc(OC)c(O)c(OC)c3)ccc2c1,-14.8,-8.6,35.5,10.1,62.1*,2.9,49.1*,-0.9,74.5*,-9.1
COc1cccc(OC)c1C(=O)Nc1nc(-c2ccccc2)cs1,-16.6,-8.1,38.5*,17.7,97.0*,0.2,30.3*,-9.2,89.0*,5.1
COc1ccc(-c2nc3ccccc3s2)cc1O,-5.0,-6.9,85.5*,9.4,112.3*,0.4,37.4*,-2.2,97.8*,-5.3
SMILES,CHO parental Ca,CHO-K1 Ca antag,OX1R antag-1,M1 PAM parental,OX1R antag-2,CHO-K1 Ca ag,OX1R Ca confirm,CHO Ca counter,OX1R HTRF confirm,CHO-K1 HTRF cnt
c1ccc2nc(-c3nc4ccccc4o3)ccc2c1,-20.9,-46.8,23.7,-8.8,96.8*,1.5,45.6*,-7.6,97.8*,4.5
COc1cccc(OC)c1C(=O)Nc1cccc(-n2cnnn2)c1,-18.5,-19.6,26.0,6.1,88.0*,2.2,28.1,-5.4,80.1*,-0.1
Cc1ccc(Cl)cc1N1CCN(C(=O)c2ccc3c(c2)CCN3S(C)(=O)=O)CC1,13.4,4.4,30.6,3.4,15.6,1.6,-2.0,-4.8,x,x
CCCCCCNC(=O)CC(c1ccccc1)c1cc(Br)ccc1O (stereo not drawn),16.5,-6.8,35.2,-5.7,52.7,0.8,-13.0,-14.9,x,x
CSc1cccc(NC(=O)C2CCCN(S(=O)(=O)c3cccs3)C2)c1 (stereo not drawn),-7.8,-7.6,42.5*,-0.8,60.6*,6.0,50.1*,4.1,78.2*,-1.9
Nc1ccc(-c2nc3ccc(-c4nc5ccccc5o4)cc3[nH]2)cc1,7.6,3.2,37.8,10.0,56.9,1.9,12.3,-7.2,x,x
Cc1ccc(F)c(NC(=O)/C(C#N)=C(\O)c2ccc(C(C)(C)C)cc2)c1,-4.2,4.6,10.0,2.0,24.0,0.9,x,x,x,x
CC(C)(C)NC(=O)C(Cc1ccccc1)NS(=O)(=O)c1cccc2nsnc12 (stereo not drawn),-16.8,13.0,36.2,-8.0,115.6*,0.1,19.1,-8.8,80.2*,16.9*
CSc1cccc(NC(=O)C2CCCN(S(=O)(=O)c3ccc(F)cc3)C2)c1 (stereo not drawn),-4.3,6.3,53.0*,3.7,84.0*,2.2,54.6*,-1.1,78.9*,2.5
Cc1cc(Cl)ccc1NC(=S)NCc1ccc(Cl)cc1,10.8,21.1,28.1,-2.7,40.1,7.5,-4.5,4.5,x,x
CC(CSc1nc2ccccc2s1)Cn1c(N2CCCC2)nc2c1c(=O)[nH]c(=O)n2C (stereo not drawn),-19.1,-3.2,60.5*,11.8,93.5*,2.5,35.4*,-17.8,86.9*,-1.9
COc1ccc(CC2SC(N)=NC2=O)cc1 (stereo not drawn),-5.8,-5.8,-1.6,16.9,9.7,1.4,x,x,x,x
